Reference: article PMC7867784 (Translational Lung Cancer Research, 2021)

Test system: Japanese patients with RET-rearranged NSCLC
Assay: ALL-RET phase 1/2 trial: safety
Assay type: in vivo, human
How it was run: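 Adverse events were graded by NCI CTCAE v4.0, with causal relation to treatment recorded separately. Dose finding used a 3+3 de-escalation design with 3–6 patients per cohort. DLT was evaluated over the first 21-day cycle and defined as grade ≥4 thrombopenia, grade ≥3 febrile neutropenia, grade ≥4 neutropenia lasting ≥4 days, or grade ≥3 non-hematologic toxicity, with specified exceptions. Follow-up ran until January 2019.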

[1] = 600 mg BID (N=6), dose limiting toxicity
[2] = Japanese patients with RET-rearranged NSCLC

With `CCc1cc2c(cc1N1CCC(N3CCOCC3)CC1)C(C)(C)c1[nH]c3cc(C#N)ccc3c1C2=O` [alectinib] the “Constipation, any grade, number [causally related]” value (600 mg BID (N=6)) was 4 [4], the “Constipation, any grade, percent” value (600 mg BID (N=6)) was 66.7% and the “Constipation, grade 1–2, number (total)” value (600 mg BID (N=6)) was 4 [4]. The “Constipation, grade 1–2, number [causally related]” value (600 mg BID (N=6)) was 4 [4], the “Constipation, grade 3, number” value (600 mg BID (N=6)) was 0 and the “Constipation, grade 4, number” value (600 mg BID (N=6)) was 0. The “Creatine phosphokinase increase, any grade, number (total)” value (600 mg BID (N=6)) was 2 [2], the “Creatine phosphokinase increase, any grade, number [causally related]” value (600 mg BID (N=6)) was 2 [2] and the “Creatine phosphokinase increase, any grade, percent” value (600 mg BID (N=6)) was 33.3%. The “Creatine phosphokinase increase, grade 1–2, number (total)” value (600 mg BID (N=6)) was 1[1], the “Creatine phosphokinase increase, grade 1–2, number [causally related]” value (600 mg BID (N=6)) was 1[1] and the “Creatine phosphokinase increase, grade 4, number” value (600 mg BID (N=6)) was 0. The “Creatinine increase, any grade, number (total)” value (600 mg BID (N=6)) was 2 [2], the “Creatinine increase, any grade, number [causally related]” value (600 mg BID (N=6)) was 2 [2] and the “Creatinine increase, any grade, percent” value (600 mg BID (N=6)) was 33.3%. The “Creatinine increase, grade 1–2, number (total)” value (600 mg BID (N=6)) was 2[2], the “Creatinine increase, grade 1–2, number [causally related]” value (600 mg BID (N=6)) was 2[2] and the “Creatinine increase, grade 3, number” value (600 mg BID (N=6)) was 0. For the same compound, the “Creatinine increase, grade 4, number” value (600 mg BID (N=6)) was 0, the “Dysgeusia, any grade, number (total)” value (600 mg BID (N=6)) was 2 [2] and the “Dysgeusia, any grade, number [causally related]” value (600 mg BID (N=6)) was 2 [2]. The “Dysgeusia, any grade, percent” value (600 mg BID (N=6)) was 33.3%, the “Dysgeusia, grade 1–2, number (total)” value (600 mg BID (N=6)) was 2 [2] and the “Dysgeusia, grade 1–2, number [causally related]” value (600 mg BID (N=6)) was 2 [2]. For the same compound, the “Dysgeusia, grade 3, number” value (600 mg BID (N=6)) was 0, the “Dysgeusia, grade 4, number” value (600 mg BID (N=6)) was 0 and the “Erythema multiforme, any grade, number (total)” value (600 mg BID (N=6)) was 1 [1]. The “Erythema multiforme, any grade, number [causally related]” value (600 mg BID (N=6)) was 1 [1], the “Erythema multiforme, any grade, percent” value (600 mg BID (N=6)) was 16.7% and the “Erythema multiforme, grade 1–2, number” value (600 mg BID (N=6)) was 0. The “Erythema multiforme, grade 4, number” value (600 mg BID (N=6)) was 0, the “Hepatic function abnormal, any grade, number (total)” value (600 mg BID (N=6)) was 2 [2] and the “Hepatic function abnormal, any grade, number [causally related]” value (600 mg BID (N=6)) was 2 [2]. The “Hepatic function abnormal, any grade, percent” value (600 mg BID (N=6)) was 33.3%, the “Hepatic function abnormal, grade 1–2, number (total)” value (600 mg BID (N=6)) was 1 [1] and the “Hepatic function abnormal, grade 1–2, number [causally related]” value (600 mg BID (N=6)) was 1 [1]. The “Hepatic function abnormal, grade 4, number” value (600 mg BID (N=6)) was 0, the “Lymphocyte decrease, any grade, number (total)” value (600 mg BID (N=6)) was 1 [1] and the “Lymphocyte decrease, any grade, number [causally related]” value (600 mg BID (N=6)) was 1 [1]. For the same compound, the “Lymphocyte decrease, any grade, percent” value (600 mg BID (N=6)) was 16.7%, the “Lymphocyte decrease, grade 1–2, number” value (600 mg BID (N=6)) was 0 and the “Lymphocyte decrease, grade 3, number” value (600 mg BID (N=6)) was 0. For the same compound, the “Lymphocyte decrease, grade 4, number (total)” value (600 mg BID (N=6)) was 1 [1], the “Lymphocyte decrease, grade 4, number [causally related]” value (600 mg BID (N=6)) was 1 [1] and the “Myalgia, any grade, number (total)” value (600 mg BID (N=6)) was 3 [3]. For the same compound, the “Myalgia, any grade, number [causally related]” value (600 mg BID (N=6)) was 3 [3], the “Myalgia, any grade, percent” value (600 mg BID (N=6)) was 50.0% and the “Myalgia, grade 1–2, number (total)” value (600 mg BID (N=6)) was 3 [3]. The “Myalgia, grade 1–2, number [causally related]” value (600 mg BID (N=6)) was 3 [3], the “Myalgia, grade 3, number” value (600 mg BID (N=6)) was 0 and the “Myalgia, grade 4, number” value (600 mg BID (N=6)) was 0. The “Oedema peripheral, any grade, number (total)” value (600 mg BID (N=6)) was 2 [2], the “Oedema peripheral, any grade, number [causally related]” value (600 mg BID (N=6)) was 2 [2] and the “Oedema peripheral, any grade, percent” value (600 mg BID (N=6)) was 33.3%. For the same compound, the “Oedema peripheral, grade 1–2, number (total)” value (600 mg BID (N=6)) was 2 [2], the “Oedema peripheral, grade 1–2, number [causally related]” value (600 mg BID (N=6)) was 2 [2] and the “Oedema peripheral, grade 3, number” value (600 mg BID (N=6)) was 0. The “Oedema peripheral, grade 4, number” value (600 mg BID (N=6)) was 0, the “Rash, any grade, number (total)” value (600 mg BID (N=6)) was 1 [1] and the “Rash, any grade, number [causally related]” value (600 mg BID (N=6)) was 1 [1]. The “Rash, any grade, percent” value (600 mg BID (N=6)) was 16.7%, the “Rash, grade 1–2, number” value (600 mg BID (N=6)) was 0 and the “Rash, grade 4, number” value (600 mg BID (N=6)) was 0. The “Thromboembolic event, any grade, number (total)” value (600 mg BID (N=6)) was 1 [1], the “Thromboembolic event, any grade, number [causally related]” value (600 mg BID (N=6)) was 1 [1] and the “Thromboembolic event, any grade, percent” value (600 mg BID (N=6)) was 16.7%. The “Thromboembolic event, grade 1–2, number” value (600 mg BID (N=6)) was 0, the “Thromboembolic event, grade 4, number” value (600 mg BID (N=6)) was 0 and the “Creatine phosphokinase increase, grade 3, number (total)” value [1] was 1[1]*. For the same compound, the “Creatine phosphokinase increase, grade 3, number [causally related]” value [1] was 1[1]*, the “Erythema multiforme, grade 3, number (total)” value [1] was 1 [1]* and the “Erythema multiforme, grade 3, number [causally related]” value [1] was 1 [1]*. For the same compound, the “Hepatic function abnormal, grade 3, number (total)” value [1] was 1 [1]*, the “Hepatic function abnormal, grade 3, number [causally related]” value [1] was 1 [1]* and the “Rash, grade 3, number (total)” value [1] was 1 [1]*. For the same compound, the “Rash, grade 3, number [causally related]” value [1] was 1 [1]*, the “Thromboembolic event, grade 3, number (total)” value [1] was 1 [1]* and the “Thromboembolic event, grade 3, number [causally related]” value [1] was 1 [1]*. The “patients whose treatment was discontinued due to DLTs” value (600 mg BID, out of 6 patients) was 2, the “MTD (maximum tolerated dose)” value [2] was 450 mg BID and the “recommended dose (RD) for phase 2” value [2] was 450 mg BID. For the same compound, the “DLTs observed in case S1-3” value (cohort 1, 600 mg BID) was “grade 3 rash and hepatic function abnormal”, the “DLTs observed in case S1-4” value (cohort 1, 600 mg BID) was “grade 3 erythema multiforme and thromboembolic event” and the “number of dose-limiting toxicities (DLTs)” value (phase 1 cohort 1, 600 mg BID, 6 patients) was 5. For the same compound, the “patients with DLTs” value (phase 1 cohort 1, 600 mg BID, of 6 patients) was 3, the DLTs (phase 1 cohort 2, 450 mg BID, 3 patients) was “no DLTs” and the “grade 3 adverse events including pneumonitis” value (phase 2, 450 mg BID) was 4%.
